Assay results taken from ChEMBL document CHEMBL1687719, “Absence of CD4+ T lymphocytes, CD8+ T lymphocytes, or B lymphocytes has different effects on the efficacy of posaconazole and benznidazole in treatment of experimental acute Trypanosoma cruzi infection” (2009).
Calls of active or inactive are those of the source. The rule behind the calls is not given here.

Key:
Trypanosoma cruzi [1] = assay: Antitrypanosomal activity against Trypanosoma cruzi Y infected in C57BL/6 mouse assessed as cure rate in mouse at 20 mg/kg/day, po administered twice daily for 20 consecutive days measured 60 days post infection; assay type: functional
Procedure, shortened: (§1)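 Wild-type or knockout mice got 5,000 Y-strain blood trypomastigotes ip. Oral dosing ran from 4 dpi for 20 days: 20 mg/kg/day in two doses, in 2% methylcellulose plus 0.5% Tween 80. Cure meant no parasitemia on fresh tail blood up to 60 dpi and a negative hemoculture: 0.5 ml orbital blood in LIT medium, 28°C, 30–60 days, checked by microscopy. Rates compared by chi-square/Bonferroni.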

Trypanosoma cruzi [2] = assay: Antitrypanosomal activity against Trypanosoma cruzi Y infected in CD4+ T-lymphocyte knockout C57BL/6 mouse assessed as reactivation of parasite in mouse at 20 mg/kg/day, po administered twice daily for 20 consecutive days measured 60 days post infection; assay type: functional, organism-based
Procedure, shortened: (§2)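 Ip infection was 5,000 Y-strain blood trypomastigotes. From 4 dpi mice got 20 mg/kg/day orally in two daily doses (2% methylcellulose/0.5% Tween 80) for 20 days. Fresh tail blood was examined microscopically, daily from 4–16 dpi and every other day to 60 dpi. Reactivation was scored as return of patent parasitemia after treatment. Parasitemia curves were compared by Mann-Whitney.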

Trypanosoma cruzi [3] = assay: Antitrypanosomal activity against Trypanosoma cruzi Y infected in CD4+ T-lymphocyte knockout C57BL/6 mouse assessed as reactivation of parasite in mouse at 20 mg/kg/day, po administered twice daily for 20 consecutive days measured 7 days post infection; assay type: functional, organism-based; procedure, shortened: as §2
Trypanosoma cruzi [4] = assay: Antitrypanosomal activity against Trypanosoma cruzi Y infected in CD8+ T-lymphocyte knockout C57BL/6 mouse assessed as mean survival time at 20 mg/kg/day, po administered twice daily for 20 consecutive days measured 60 days post infection; assay type: functional
Procedure, shortened: (§3)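 Mice were infected ip with 5,000 Y-strain blood trypomastigotes. Oral treatment began at 4 dpi at 20 mg/kg/day, split into two daily doses, suspended in 2% methylcellulose with 0.5% Tween 80, for 20 days. Survival was recorded to 60 dpi, giving rate and mean survival time. Untreated and vehicle-treated infected controls were included. Chi-square/Bonferroni comparison.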

Trypanosoma cruzi [5] = assay: Antitrypanosomal activity against Trypanosoma cruzi Y infected in CD4+ T-lymphocyte knockout C57BL/6 mouse assessed as increase in survival of mouse at 20 mg/kg/day, po administered twice daily for 20 consecutive days measured 60 days post infection; assay type: functional; conditions: 1440 h; procedure, shortened: as §3
Trypanosoma cruzi [6] = assay: Antitrypanosomal activity against Trypanosoma cruzi Y infected in C57BL/6 mouse assessed as increase in survival of mouse at 20 mg/kg/day, po administered twice daily for 20 consecutive days measured 60 days post infection; assay type: functional; conditions: 1440 h; procedure, shortened: as §3
Trypanosoma cruzi [7] = assay: Antitrypanosomal activity against Trypanosoma cruzi Y infected in B-lymphocyte knockout C57BL/6 mouse assessed as increase in survival of mouse at 20 mg/kg/day, po administered twice daily for 20 consecutive days measured 60 days post infection; assay type: functional; conditions: 1440 h; procedure, shortened: as §3
Trypanosoma cruzi [8] = assay: Antitrypanosomal activity against Trypanosoma cruzi Y infected in B-lymphocyte knockout C57BL/6 mouse assessed as mean survival time at 20 mg/kg/day, po administered twice daily for 20 consecutive days measured 60 days post infection; assay type: functional; procedure, shortened: as §3
Trypanosoma cruzi [9] = assay: Antitrypanosomal activity against Trypanosoma cruzi Y infected in CD8+ T-lymphocyte knockout C57BL/6 mouse assessed as increase in survival of mouse at 20 mg/kg/day, po administered twice daily for 20 consecutive days measured 60 days post infection; assay type: functional; conditions: 1440 h; procedure, shortened: as §3
Trypanosoma cruzi [10] = assay: Antitrypanosomal activity against Trypanosoma cruzi Y infected in CD8+ T-lymphocyte knockout C57BL/6 mouse assessed as occurrence of low level of circulating parasites at 20 mg/kg/day, po administered twice daily for 20 consecutive days measured 25 days post infection; assay type: functional, organism-based; procedure, shortened: as §2
Trypanosoma cruzi [11] = assay: Antitrypanosomal activity against Trypanosoma cruzi Y infected in B-lymphocyte knockout C57BL/6 mouse assessed as number of mouse with reactivation of infection at 20 mg/kg/day, […] for 20 consecutive days measured 22 days post infection; assay type: functional, organism-based
Trypanosoma cruzi [12] = assay: Antitrypanosomal activity against Trypanosoma cruzi Y infected in CD4+ T-lymphocyte knockout C57BL/6 mouse assessed as mean survival time at 20 mg/kg/day, po administered twice daily for 20 consecutive days measured 60 days post infection; assay type: functional; procedure, shortened: as §3
Trypanosoma cruzi [13] = assay: Antitrypanosomal activity against Trypanosoma cruzi Y infected in CD8+ T-lymphocyte knockout C57BL/6 mouse assessed as number of mouse with reactivated parasite at 20 mg/kg/day, po administered twice daily for 20 consecutive days measured 60 days post infection; assay type: functional; procedure, shortened: as §2
Trypanosoma cruzi [14] = assay: Antitrypanosomal activity against Trypanosoma cruzi Y infected in B-lymphocyte knockout C57BL/6 mouse assessed as cure rate in mouse at 20 mg/kg/day, po administered twice daily for 20 consecutive days measured 60 days post infection; assay type: functional; procedure, shortened: as §1
Trypanosoma cruzi [15] = assay: Antitrypanosomal activity against Trypanosoma cruzi Y infected in CD4+ T-lymphocyte knockout C57BL/6 mouse assessed as reactivation of parasite in mouse at 100 mg/kg/day, po administered once daily for 20 consecutive days measured 60 days post infection; assay type: functional, organism-based
Procedure, shortened: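 Ip infection was 5,000 Y-strain blood trypomastigotes. Oral dosing at 100 mg/kg/day, once daily in gum arabic water, ran from 4 dpi for 20 days. Parasitemia was read by microscopy of fresh tail blood, daily from 4–16 dpi, then every other day to 60 dpi. Reactivation was scored as patent parasitemia returning after treatment ended.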

Trypanosoma cruzi [16] = assay: Antitrypanosomal activity against Trypanosoma cruzi Y infected in CD4+ T-lymphocyte knockout C57BL/6 mouse assessed as cure rate in mouse at 20 mg/kg/day, po administered twice daily for 20 consecutive days measured 60 days post infection; assay type: functional; procedure, shortened: as §1
Trypanosoma cruzi [17] = assay: Antitrypanosomal activity against Trypanosoma cruzi Y infected in CD8+ T-lymphocyte knockout C57BL/6 mouse assessed as cure rate in mouse at 20 mg/kg/day, po administered twice daily for 20 consecutive days measured 60 days post infection; assay type: functional; procedure, shortened: as §1
Trypanosoma cruzi [18] = assay: Antitrypanosomal activity against Trypanosoma cruzi Y infected in CD8+ T-lymphocyte knockout C57BL/6 mouse assessed as occurrence of subpatent level of parasitemia at 20 mg/kg/day, po administered twice daily for 20 consecutive days measured 60 days post infection; assay type: functional, organism-based; procedure, shortened: as §2
Trypanosoma cruzi [19] = assay: Antitrypanosomal activity against Trypanosoma cruzi Y infected in C57BL/6 mouse assessed as mean survival time at 20 mg/kg/day, po administered twice daily for 20 consecutive days measured 60 days post infection; assay type: functional; procedure, shortened: as §3

`CC[C@@H]([C@H](C)O)n1ncn(-c2ccc(N3CCN(c4ccc(OC[C@@H]5CO[C@@](Cn6cncn6)(c6ccc(F)cc6F)C5)cc4)CC3)cc2)c1=O` [POSACONAZOLE] was tested, and the Activity (Trypanosoma cruzi [1]) was 89%, the Activity (Trypanosoma cruzi [2]) was “inactive” and the Activity (Trypanosoma cruzi [3]) was “inactive”. It also gave an MST (Trypanosoma cruzi [4]) of 59.6 days, a survival at 20 mg/kg/day (Trypanosoma cruzi [5]) of 6% and a survival at 20 mg/kg/day (Trypanosoma cruzi [6]) of 100%. The survival at 20 mg/kg/day (Trypanosoma cruzi [7]) was 100%, the MST (Trypanosoma cruzi [8]) was greater than 60 days and the survival at 20 mg/kg/day (Trypanosoma cruzi [9]) was 81%. For the same molecule, the Activity (Trypanosoma cruzi [10]) was “Active”, the Activity (Trypanosoma cruzi [11]) was “Active” and the MST (Trypanosoma cruzi [12]) was 50.5 days. The Activity (Trypanosoma cruzi [13]) was 13%, the Activity (Trypanosoma cruzi [14]) was 71% and the Activity (Trypanosoma cruzi [15]) was “inactive”. The Activity (Trypanosoma cruzi [16]) was 0%, the Activity (Trypanosoma cruzi [17]) was 31% and the Activity (Trypanosoma cruzi [18]) was “Active”. It also gave an MST (Trypanosoma cruzi [19]) greater than 60 days.
